Data on 96 compounds can be found in ChEMBL document CHEMBL4513216, “Probing the Open Global Health Chemical Diversity Library for Multistage-Active Starting Points for Next-Generation Antimalarials” (ACS Infect Dis, 2020).

The structures appear in SMILES notation.

A short description of the series: Toxicity liver stage against HepG2, at 10uM. Particulars: human, HepG2-A16-CD81EGFP cells; read-out: INHIBITION
More on the design: test concentration 10 uM, cell line HepG2-A16-CD81EGFP. It counts as cell-based. The essentials:
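Uninfected HepG2-A16-CD81EGFP cells, 3 × 10^3 per well, 1536-well, plated on prespotted compound at 10 μM final, parasite-free screening media added to match infected plates; puromycin 10 μM positive, DMSO 0.5% negative; run in parallel with 48 h PbLuc assay at 37 °C, 5% CO2; viability by CellTiter-Glo luminescence, normalized to controls.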
For `O=C1O[C@@H]2CN(Cc3cccnc3)C[C@@H]2N1CCCN1CCOCC1`, the cytotoxicity at 10 µM is -2.27%.

Consider `CN(C)C(=O)COc1ccccc1CN1CCOC2(CCCC2)C1`, for which the cytotoxicity at 10 µM was -4.8%. `CCSc1ncc(Cl)c(C(=O)NC(CCSC)C(=O)O)n1` (stereo unspecified): the cytotoxicity at 10 µM is -8.91%.

With `c1ccc(CN2CCC(Cc3noc(C4CC4)n3)CC2)cc1`, the cytotoxicity at 10 µM stood at 5.56%. On to `COc1ccc(CN(C(=O)C2CCCS2)c2ccncc2)cc1` (stereo unspecified), for which the cytotoxicity at 10 µM came to 5.57%. Consider `CN(C)C(=O)[C@@H]1CCO[C@@H]2CCN(c3ncccn3)C[C@@H]21`, for which the cytotoxicity at 10 µM came to 8.31%. As to `c1ccc(CCN2C[C@@H]3OCCN(c4ncccn4)[C@@H]3C2)cc1`, the cytotoxicity at 10 µM is -74.1%. For the compound `COC(=O)CN(C(=O)C(C)c1c(F)cccc1F)c1cccc(C)n1` (stereo unspecified), the cytotoxicity at 10 µM was -2.8%. In the case of `Cc1nn(C(C)C)c(C)c1NC(=O)c1ccccc1`, the cytotoxicity at 10 µM is -11.7%.

As to `O=C(O)[C@@H]1CCN(C(=O)c2cscn2)[C@@H]1c1ccc(F)cc1`, the cytotoxicity at 10 µM turned out to be 4.97%. The figure for `CC(C)CN1CCC(C(=O)NCCNC(=O)c2ccco2)CC1` is -5.18%; for `COc1ccc(-c2c(C(C)C)nn3c(=N)c(C#N)n[nH]c23)cc1` it is -12.2%; for `Cc1cccc(C(=O)N2C[C@@H]3C(CC(=O)Nc4cccnc4)[C@@H]3C2)n1` (stereo partly specified) it is -0.39%. Regarding `COc1ccc(C(=O)N(C2CC2)C2CC(=O)NC2=O)cc1` (stereo unspecified), the cytotoxicity at 10 µM is -10.7%. Turning to `CN(C)c1ncccc1NC(=O)C1CN(Cc2ccccc2)CCO1` (stereo unspecified), the cytotoxicity at 10 µM stood at 0.499%. For the compound `CSc1nccn1-c1ccc(C(=O)NCC2CC2)cc1`, the cytotoxicity at 10 µM was -3.67%. Take `CC1c2ncc(CN3CCN(C)CC3)n2CCN1Cc1ccccn1` (stereo unspecified): the cytotoxicity at 10 µM was -0.23%. In the case of `Cc1cc(F)ccc1S(=O)(=O)N1CCN(C)c2ccncc21`, the cytotoxicity at 10 µM was 8.29%. As for `CN1CCC/C1=N\S(=O)(=O)c1ccc(NC(=O)c2ccsc2)cc1`, the cytotoxicity at 10 µM worked out at 6.49%. Turning to `Cc1cc(N2CCCC2c2cnccn2)ncn1` (stereo unspecified), the cytotoxicity at 10 µM was determined as 2.44%.

As for `O=C(NCCCNC(=O)C1CCC1)NCCn1cccc1`, the cytotoxicity at 10 µM was 0.215%.

`CS(=O)(=O)c1ccc(OCCCN2CCc3cncnc3C2)cc1`: the cytotoxicity at 10 µM is -15.3%.

With `CCN(CCNCc1ccc(C#N)cc1)C1CC1`, the cytotoxicity at 10 µM was -6.54%. Consider `COc1ncccc1CNC(=O)N1CCC(CN2CCOCC2)CC1`, for which the cytotoxicity at 10 µM was -39.2%. For `O=C(Nc1ccnc(OC2CCOC2)c1)C1CCC1` (stereo unspecified), the cytotoxicity at 10 µM turned out to be 5.76%. With `Cn1ccnc1CN1CCC2(CC(=O)N(c3ccc4c(c3)OCO4)C2)C1` (stereo unspecified), the cytotoxicity at 10 µM is -79.8%. As for `Cc1ccc(-c2cccc(N3CCC(NC4CCOCC4)CC3)c2)cc1`, the figure is -12.3%; as for `CCC(CC)C(CNC(=O)Nc1ccc(C)cc1)N1CCOCC1` (stereo unspecified), -5.9%. `Cn1nc(C2CC2)cc1C(=O)N1CCC(c2nnsc2S(C)(=O)=O)CC1`: the cytotoxicity at 10 µM is -0.81%. With `CC(NC(=O)Nc1cnn(CC(N)=O)c1)c1ccc(Cl)s1` (stereo unspecified), the cytotoxicity at 10 µM was 11.5%. The figure for `Cc1cccc(CN2C(=O)CCC23CCN(Cc2ccoc2)CC3)n1` is 2.82%.

On to `CCN1CCC(CC(=O)NCc2nc(C)cc(C)n2)CC1`, for which the cytotoxicity at 10 µM was -8.75%. Regarding `CC(NC(=O)c1cccs1)(C(N)=O)c1cccc(C(F)(F)F)c1` (stereo unspecified), the cytotoxicity at 10 µM is -3.42%. With `C[C@@H]1CN(C(=O)c2nc3ccc(Cl)cn3c2-c2ncc[nH]2)C[C@H](C)O1`, the cytotoxicity at 10 µM is -6.01%. For the compound `CCS(=O)(=O)c1ccc(N2CCC(NC(=O)C3CCCCC3)CC2)cc1`, the cytotoxicity at 10 µM is 12%.

With `O=C(CNc1cc(-n2cnnn2)ccc1F)Nc1cc(F)ccc1F`, the cytotoxicity at 10 µM is -4.09%. The figure for `CN(C)C(=O)c1ccc2ccc(N3CCN(CC4CC4)CC3)n2c1` is 4.14%.

In the case of `Oc1cccc(C2CN(c3nnc(C4CC4)s3)CCO2)c1` (stereo unspecified), the cytotoxicity at 10 µM came to 1.07%.

Turning to `CSc1ccsc1C(=O)NCCNC(=O)C1CC1`, the cytotoxicity at 10 µM came to 1.93%. Regarding `COc1cccc(S(=O)(=O)NC(=O)CC2CCCC2)c1`, the cytotoxicity at 10 µM was 3.13%. As to `COc1ccc(CC(=O)N2CCC3(CC2)CCN(CC(C)C)C3=O)cc1`, the cytotoxicity at 10 µM amounted to 1.11%. On to `COc1c(C2CCCN2C(=O)c2sc(C)nc2C)c(C)nn1C` (stereo unspecified), for which the cytotoxicity at 10 µM is 3.62%.

For `CC(C)(C)CC(=O)NCC(=O)Nc1ccn(CCCn2ccnc2)n1`, the cytotoxicity at 10 µM came out at 10.6%.

As to `CN(C)C(=O)c1n[nH]c2c1CN(Cc1ccccn1)CC2`, the cytotoxicity at 10 µM worked out at 3.17%. For `CCN(CC)C1(Cc2cc(CC(C)C)on2)COC1`, the cytotoxicity at 10 µM was 2.23%. On to `COc1ccccc1C(=O)N1CCC(Nc2ccc(C)nn2)CC1`, for which the cytotoxicity at 10 µM is -4.05%. As to `CSCC[C@@H]1CN2CCC[C@H]2CN1Cc1coc2ccc(Cl)cc2c1=O`, the cytotoxicity at 10 µM stood at 0.11%. Turning to `CCC1c2ccccc2CCN1C(=O)c1ccnc(C(=O)OC)c1` (stereo unspecified), the cytotoxicity at 10 µM is -2.72%. Turning to `COC[C@@]12CCO[C@@H]1CCN(Cc1ccc(C)s1)C2`, the cytotoxicity at 10 µM is -91.9%. As for `Cc1cnc(C(=O)N2CCCC(n3cccn3)C2)cn1` (stereo unspecified), the figure is -0.29%; as for `Cc1cncc(NC(=O)c2ccc(CN3CCCC(C(N)=O)C3)cc2)c1` (stereo unspecified), 0.86%. The figure for `Cc1cnn(CC2CN(CC(=O)Nc3cc(C)no3)CCO2)c1` (stereo unspecified) is -6.13%; for `COCCC(=O)N1CCC(c2ccc3c(NC(C)C)n[nH]c3n2)C1` (stereo unspecified) it is 0.691%; for `Cc1nc(CCN(C)C(=O)CN2C(=O)OC[C@@H]2c2ccccc2)no1` it is -42.2%.

Consider `O=C(CCc1ccsc1)N1CCCC(N2CCNC2=O)C1` (stereo unspecified), for which the cytotoxicity at 10 µM was -5.7%. For the compound `Cc1c(C2=NS(=O)(=O)N(C)C(C(=O)Nc3ccc(Br)cc3)=C2)cnn1C`, the cytotoxicity at 10 µM is 11.7%.

On to `COCc1cc(N2CCN(Cc3ccncc3)CC2)n2nccc2n1`, for which the cytotoxicity at 10 µM is -6.32%. The figure for `CCOc1ccnc(N2CCN(C(=O)c3ccc(C#N)cc3)CC2)n1` is -10.6%; for `Cc1ccc(C(=O)N2CCN(CCc3cccs3)CC2)c(=O)[nH]1` it is -3.94%.

Regarding `CC(C)c1noc(CN(Cc2ccc(F)cc2)C2CC2)n1`, the cytotoxicity at 10 µM was determined as 6.83%. The figure for `Cc1cnn(CC2CN(Cc3nc(N)c4ccccc4n3)CCO2)c1` (stereo unspecified) is 5.9%; for `CC(C)NC(=O)CCNC(=O)Nc1cccc(-c2nccn2C)c1` it is -1.39%.

Take `CN(C)Cc1noc2c1CN(Cc1ccc[nH]1)CC2`: the cytotoxicity at 10 µM turned out to be 7.01%. On to `CO[C@H]1C[C@@H](O)C12CCN(CCOc1ccc(Cl)cc1)CC2`, for which the cytotoxicity at 10 µM is -9.66%. The figure for `O=C(CCc1nc(Cl)n[nH]1)N1C[C@H](CO)C[C@H](CN2CCCC2)C1` is 0.77%; for `CC(C)c1nn(C)c(Cl)c1CNCCn1cccn1` it is -9.11%.

In the case of `CC(C)c1ncncc1C(=O)NCCN1CCCS1(=O)=O`, the cytotoxicity at 10 µM was -8.98%. As for `Fc1ccc(CNCC2OCCc3cn(CC4CC4)nc32)cc1` (stereo unspecified), the cytotoxicity at 10 µM was found to be 0.925%. Regarding `CC(C)(C)N1CC(C(=O)NCc2noc(Cc3ccccc3)n2)CC1=O` (stereo unspecified), the cytotoxicity at 10 µM was 0.824%. Turning to `CN(C)C(=O)c1cn2cc(-c3ccccc3Cl)n(CC3CC3)c(=O)c2n1`, the cytotoxicity at 10 µM is -1.43%.

Consider `CC(C)(C)OC(=O)N1CCN(C(=O)CCn2cccn2)CC1`, for which the cytotoxicity at 10 µM is -14.6%. Regarding `COc1cccc2c(=O)n(Cc3ccnc(C)c3)cnc12`, the cytotoxicity at 10 µM is -0.0198%. As for `Cn1c2ccccc2c2ncn(CCCN3CCOCC3)c(=O)c21`, the figure is 18.3%; as for `CN(Cc1noc(C(C)(C)C)n1)Cc1ccccc1N1CCCCC1`, -4.73%; as for `COC(=O)C1C=CCN1C(=O)c1cc(COc2ccccc2)[nH]n1` (stereo unspecified), -4.45%. Take `CC(C)(C)n1ncc2c(=O)[nH]c(N3CCN(CCO)CC3)nc21`: the cytotoxicity at 10 µM was -13.3%.

Take `CCn1cnnc1CNC(=O)c1ccc(Cl)cc1I`: the cytotoxicity at 10 µM is -6.31%. As to `O=C(c1ccsc1)N1C[C@@H](CN2CCCC2)[C@@H](CO)C1`, the cytotoxicity at 10 µM turned out to be 15.2%.

Consider `Cc1ccc(S(=O)(=O)N2CCOc3ccccc32)cc1C(=O)O`, for which the cytotoxicity at 10 µM is -0.524%.

Take `CCc1nc(CN2CCN(C(=O)c3cc(C)no3)CC2)cs1`: the cytotoxicity at 10 µM was -21.8%. With `CN(C)c1ncccc1CNc1snc(Cl)c1C#N`, the cytotoxicity at 10 µM is -5.1%. `CCOC(=O)c1sc(NC(=O)COC)c(C#N)c1C`: the cytotoxicity at 10 µM stood at 7.61%. As for `CN1C(=O)CC(c2cnn(C)c2)C12CCN(C(=O)c1ccco1)CC2` (stereo unspecified), the figure is -75.5%; as for `CS(=O)(=O)NC1CCN(CCOCc2ccccc2)CC1`, 2.84%; as for `Cc1nc2cc(=O)[nH]n2c(C)c1CC(=O)Nc1cnn(C)c1`, 4.58%. The figure for `Cc1occc1C(=O)N1CCC2(CC1)CN(Cc1nccs1)CCO2` is 5.22%; for `CSCCCN1CC[C@@]2(O)CCN(c3ncccn3)C[C@H]2C1` it is -4.53%; for `Nc1nccnc1C(=O)NCCCNc1ccc(C(F)(F)F)cn1` it is -8.16%. As for `Cc1ccc2c(c1)CN(C(=O)c1cccnc1)C(CN(C)C)CO2` (stereo unspecified), the cytotoxicity at 10 µM is -25.5%.

For `COCC(=O)NCc1cc(=O)n2c(n1)CN(Cc1ccncc1)CCC2`, the cytotoxicity at 10 µM was -99.9%. Take `CNC(=O)c1noc(Cn2ncc3ccccc3c2=O)n1`: the cytotoxicity at 10 µM was -5.35%. Turning to `COc1cc(N2CCC(c3nccn3Cc3ccccn3)CC2)ncn1`, the cytotoxicity at 10 µM is -14.2%.

`CCC(C)(CO)NC(=O)Nc1cc2c(cc1SC)OCCO2` (stereo unspecified): the cytotoxicity at 10 µM was -10.5%. Take `CCc1cn[nH]c1C1CCCN(C(=O)c2cc(C(C)C)on2)C1` (stereo unspecified): the cytotoxicity at 10 µM was -8.6%.

Regarding `Cc1cc(C[C@@H]2COC[C@@H]2NC(=O)CN2CCCN(C)CC2)on1`, the cytotoxicity at 10 µM is -15%. In the case of `CC(C)OCCCNC(=O)CN1CCN(c2nccs2)CC1`, the cytotoxicity at 10 µM was 3.44%.
